Reference: ChEMBL document CHEMBL3352548, “Small-molecule suppression of β-lactam resistance in multidrug-resistant gram-negative pathogens” (J Med Chem, 2014)

Columns and labels:
Acinetobacter baumannii [1] = test: Antibacterial activity against Acinetobacter baumannii ATCC BAA-1605 assessed as reduction in CFU at 15 uM after 6 hrs by time kill assay in presence of 1 ug/ml meropenem; assay type: functional
Summary of the method: (§1)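 Time-kill: cultures were grown at 37 °C with shaking with compound (15 μM for BAA-1605, 60 μM for PA53), meropenem (1–32 μg/mL for BAA-1605, 1–64 μg/mL for PA53), or both. Samples taken at 2, 4, 6, 8 and 24 h were serially diluted in CAMHB, plated on nutrient agar, incubated overnight at 37 °C, and colonies counted.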

Acinetobacter baumannii [2] = test: Antibacterial activity against Acinetobacter baumannii ATCC BAA-1605 assessed as cell death at 15 uM after 16 hrs by checkerboard assay in presence of 10% bovine plasma; assay type: functional; conditions: ATCC BAA-1605, Plasma
Summary of the method: (§2)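 A. baumannii BAA-1605 MIC of compound alone, measured in cation-adjusted Mueller–Hinton broth (CAMHB) supplemented with 10% or 50% bovine plasma.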

Acinetobacter baumannii [3] = test: Antibacterial activity against Acinetobacter baumannii ATCC BAA-1605 assessed as meropenem MIC at 15 uM after 6 hrs in presence of 10% bovine plasma by time kill assay (Rvb meropenem MIC in absence of plasma= 32 ug/ml); assay type: functional; conditions: ATCC BAA-1605, 6 h
Summary of the method: (§3)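 Meropenem MIC against A. baumannii BAA-1605 in CAMHB containing 10% bovine plasma, with compound held at fixed 15, 20, 25 or 30 μM. Parallel runs were done in CAMHB without plasma.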

Acinetobacter baumannii [4] = test: Antibacterial activity against Acinetobacter baumannii ATCC BAA-1605 assessed as fold reduction in imipenem MIC at 15 uM after 16 hrs by microdilution method; assay type: functional
Summary of the method: (§4)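 MIC of each compound alone was determined first. Antibiotic MICs (imipenem or meropenem for A. baumannii; ceftazidime or meropenem for P. aeruginosa) were then measured with compound at fixed sub-MIC concentrations. Fold reduction is MIC without compound divided by MIC with compound.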

Pseudomonas aeruginosa [5] = test: Antibacterial activity against Pseudomonas aeruginosa PA53 assessed as reduction in CFU at 60 uM after 6 hrs by time kill assay; assay type: functional; summary of the method: as §1
Acinetobacter baumannii [6] = test: Antibacterial activity against Acinetobacter baumannii ATCC BAA-1605 assessed as reduction in CFU at 15 uM after 6 hrs by time kill assay in presence of 4 ug/ml meropenem; assay type: functional; summary of the method: as §1
Pseudomonas aeruginosa [7] = test: Antibacterial activity against Pseudomonas aeruginosa PA53 assessed as fold reduction in meropenem MIC at 60 uM after 16 hrs by microdilution method; assay type: functional; summary of the method: as §4
[8] = Cytotoxicity against human HaCaT cells after 12 to 18 hrs by MTT assay; assay type: cell-based; conditions: read-out: TCID50
Summary of the method: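 HaCaT keratinocytes were grown in 10% FBS–DMEM with penicillin/streptomycin, seeded at 8 × 10^4 cells/mL and grown overnight to 90% confluence. Serial dilutions (2.5 mM to 1.22 μM, duplicate) were applied overnight. MTT was added for 4 h in the dark, then SDS/HCl solubilizer for 12–18 h. Absorbance was read at 550 nm against a 670 nm reference.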

Pseudomonas aeruginosa [9] = test: Antibacterial activity against Pseudomonas aeruginosa PA53 assessed as reduction in CFU at 60 uM after 6 hrs by time kill assay in presence of 1 ug/ml meropenem; assay type: functional; summary of the method: as §1
Acinetobacter baumannii [10] = test: Antibacterial activity against Acinetobacter baumannii ATCC BAA-1605 assessed as cell death at 15 uM after 16 hrs by checkerboard assay in presence of 50% bovine plasma; assay type: functional; conditions: ATCC BAA-1605, Plasma; summary of the method: as §2
[11] = Hemolytic activity in sheep red blood cells up to 400 uM by UV spectrophotometry; assay type: ADME, cell-based, Ovis aries; conditions: erythrocyte
Summary of the method: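 Mechanically defibrinated sheep blood cells were washed three times by centrifugation in PBS and diluted 10-fold. Compound in PBS was added and samples shaken at 200 rpm for 1 h at 37 °C. Supernatant was diluted 40-fold in water and read at 540 nm. PBS served as zero-lysis control and 1% Triton X as 100% lysis control.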

Acinetobacter baumannii [12] = test: Antibacterial activity against Acinetobacter baumannii ATCC BAA-1605 assessed as fold reduction in meropenem MIC at 15 uM after 16 hrs by microdilution method; assay type: functional; summary of the method: as §4
Pseudomonas aeruginosa [13] = test: Antibacterial activity against Pseudomonas aeruginosa PA53 assessed as fold reduction in ceftazidime MIC at 60 uM after 16 hrs by microdilution method; assay type: functional; summary of the method: as §4
Acinetobacter baumannii [14] = test: Antibacterial activity against Acinetobacter baumannii ATCC BAA-1605 assessed as cell death at 15 uM after 16 hrs by checkerboard assay in presence of meropenem; assay type: functional
Summary of the method: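 Checkerboard in CAMHB with BAA-1605 at 5 × 10^5 CFU/mL. Compound and meropenem were each serially two-fold diluted along perpendicular axes, with one […] row and column giving each agent's MIC alone. ΣFIC = (combination MIC/MIC alone) for compound plus the same for antibiotic. ≤0.5 was taken as synergy, 0.5–2 as indifference, ≥2 as antagonism.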

Pseudomonas aeruginosa [15] = test: Antibacterial activity against Pseudomonas aeruginosa PA53 assessed as complete inhibition of bacterial growth after 16 hrs by microdilution method; assay type: functional; conditions: PA53, 16 h; summary of the method: as §4
Acinetobacter baumannii [16] = test: Antibacterial activity against Acinetobacter baumannii ATCC BAA-1605 assessed as complete inhibition of bacterial growth after 16 hrs by microdilution method; assay type: functional; conditions: ATCC BAA-1605, 16 h; summary of the method: as §4
Pseudomonas aeruginosa [17] = test: Antibacterial activity against Pseudomonas aeruginosa PA53 assessed as reduction in CFU at 60 uM after 6 hrs by time kill assay in presence of 4 ug/ml meropenem; assay type: functional; summary of the method: as §1
Acinetobacter baumannii [18] = test: Antibacterial activity against Acinetobacter baumannii ATCC BAA-1605 assessed as meropenem MIC at 20 uM after 6 hrs in presence of 10% bovine plasma by time kill assay (Rvb meropenem MIC in absence of plasma= 4 ug/ml); assay type: functional; conditions: ATCC BAA-1605, 6 h; summary of the method: as §3
Acinetobacter baumannii [19] = test: Antibacterial activity against Acinetobacter baumannii ATCC BAA-1605 assessed as reduction in CFU at 15 uM after 6 hrs by time kill assay; assay type: functional; summary of the method: as §1
Acinetobacter baumannii [20] = test: Antibacterial activity against Acinetobacter baumannii ATCC BAA-1605 assessed as meropenem MIC at 30 uM after 6 hrs in presence of 10% bovine plasma by time kill assay (Rvb meropenem MIC in absence of plasma= 0.5 ug/ml); assay type: functional; conditions: ATCC BAA-1605, 6 h; summary of the method: as §3
Acinetobacter baumannii [21] = test: Antibacterial activity against Acinetobacter baumannii ATCC BAA-1605 assessed as meropenem MIC at 25 uM after 6 hrs in presence of 10% bovine plasma by time kill assay (Rvb meropenem MIC in absence of plasma= 2 ug/ml); assay type: functional; conditions: ATCC BAA-1605, 6 h; summary of the method: as §3

## Cl.Nc1nc(-c2ccc(NC(=O)c3cc(Cl)cc(Cl)c3)cc2)c[nH]1
Acinetobacter baumannii [1]
  fold change (FC): 4
Acinetobacter baumannii [2]
  MIC: 50 µM
Acinetobacter baumannii [3]
  MIC: 32 µg/mL
Acinetobacter baumannii [4]
  fold change (FC): 8
Pseudomonas aeruginosa [5]
  fold change (FC): 2.49
Acinetobacter baumannii [6]
  fold change (FC): 4
Pseudomonas aeruginosa [7]
  fold change (FC): 8
[8]
  CC50: 387 µM
Pseudomonas aeruginosa [9]
  fold change (FC): 3.2
Acinetobacter baumannii [10]
  MIC: 200 µM
[11]
  Activity: Non-toxic
Acinetobacter baumannii [12]
  fold change (FC): 8
Pseudomonas aeruginosa [13]
  fold change (FC): 16
Acinetobacter baumannii [14]
  fractional inhibitory concentration index (FICI): 0.375
Pseudomonas aeruginosa [15]
  MIC: > 200 µM
Acinetobacter baumannii [16]
  MIC: 50 µM
Pseudomonas aeruginosa [17]
  fold change (FC): 3.2
Acinetobacter baumannii [18]
  MIC: 16 µg/mL
Acinetobacter baumannii [19]
  fold change (FC): 2.53
Acinetobacter baumannii [20]
  MIC: 0.5 µg/mL
Acinetobacter baumannii [21]
  MIC: 8 µg/mL
